According to ChEMBL document CHEMBL1124898, “Novel agents effective against solid tumors: the diarylsulfonylureas. Synthesis, activities, and analysis of quantitative structure-activity relationships” (J Med Chem, 1990):
Values after ≈ are worked out from the molar mass of the structure shown.

What was measured:
CCRF-CEM = assay: Concentration required to inhibit growth of CCRF-CEM cells in culture for 72 hr to 50% of control growth; type: functional, cell-based; conditions: Homo sapiens
[1] = Antitumor activity in vivo against the 6C3HED lymphosarcoma dosed for 10 days at 150 mg/kg; type: functional; conditions: Mus musculus, 192 h, in the assay text read “dosed for 8 days” for “dosed for 10 days”
Procedure, shortened: (§1)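 Tumor fragments (about 1–2 mm) implanted sc via trochar into a subaxillary site of syngeneic mice (C3H, C57BL/6, Balb/C or DBA/2) or Holtz rats. Groups were 7–10 randomized animals. Compound was suspended in 2.5% Emulphor in 0.9% saline and given orally by gavage or ip, usually from the day after implantation. Tumor volume versus untreated controls was measured one day after the final dose and reported as % inhibition. Scoring bands: +++ 95–100%, ++ 80–94%.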

Rattus norvegicus [2] = assay: Hypoglycemic activity expressed as (Maximum reduction in blood glucose in mg/dL relative to predosing glucose level)/(time in hours at which maximum reduction occurred); type: functional
Procedure, shortened: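 Fed male Sprague-Dawley rats (175–200 g), four per compound, received a single oral gavage dose of 200 mg/kg suspended in 5% acacia. Tail blood was sampled before dosing and at 1, 2, 3 and 5 h, and glucose was measured by glucose oxidase/peroxidase colorimetry. Each rat served as its own control. Value = maximum fall from predose glucose (mg/dL) divided by the hour at which that maximum occurred.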

[3] = Antitumor activity in vivo against the 6C3HED lymphosarcoma, dosed for 8 days at 300 mg/kg; conditions: Mus musculus, 192 h
[4] = Antitumor activity in vivo against the 6C3HED lymphosarcoma dosed for 8 days at 150 mg/kg; conditions: Mus musculus, 192 h
[5] = Antitumor activity in vivo against the 6C3HED lymphosarcoma dosed for 8 days at 100 mg/kg; conditions: Mus musculus, 192 h
Rattus norvegicus [6] = assay: Antitumor activity in vivo expressed as percent of inhibition in Yoshida-sarcoma (rat) cell line; type: functional; procedure, shortened: as §1
B16 [7] = assay: Antitumor activity in vivo expressed as percent of inhibition in B-16-melanoma […] cell line; type: functional, Mus musculus; procedure, shortened: as §1
L1210 = assay: Antitumor activity in vivo and the activity was determined as percent increase in life span determined against L1210V-lymphocytic leukemia tumor cell lines; type: functional, Mus musculus
Procedure, shortened: (§2)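 The ascites tumor inoculum of 1 × 10^6 cells was given ip to DBA/2 mice, and treatment started the next day. Compound was suspended in 2.5% Emulphor in 0.9% saline. Groups had 7–10 animals. %ILS = (MDD treated − MDD control)/MDD control × 100. Deaths before the control median day of death were counted as toxic. Values are optimal from at least two experiments.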

CA-755 [8] = assay: Antitumor activity in vivo expressed as percent of inhibition in CA-755-mammary adenocarcinoma tumor cell line; type: functional, Mus musculus; procedure, shortened: as §1
6C3HED [9] = assay: Antitumor activity in vivo expressed as percent of inhibition in 6C3HED-lymphosarcoma tumor cell line; type: functional, Mus musculus; procedure, shortened: as §1
P1534J = assay: Antitumor activity in vivo expressed as percent of inhibition in P1534J-lymphatic leukemia cell line; type: functional, Mus musculus
C3H [10] = assay: Antitumor activity in vivo expressed as percent of inhibition in C3H-mammary adenocarcinoma cell line; type: functional, Mus musculus; procedure, shortened: as §1
X5563 [11] = assay: Antitumor activity in vivo expressed as percent of inhibition in X5563-plasma cell myeloma cell line; type: functional, Mus musculus; procedure, shortened: as §1
M-5 (Mus musculus) [12] = assay: Antitumor activity in vivo expressed as percent of inhibition in M-5-ovarian carcinoma cell line
[13] = tested on: Lewis lung carcinoma cell line; assay: Antitumor activity in vivo expressed as percent of inhibition in Lewis-lung carcinoma cell line; type: functional, Mus musculus; procedure, shortened: as §1
Colon 26 [14] = assay: Antitumor activity in vivo expressed as percent of inhibition in C-26-colon carcinoma cell line; type: functional, Mus musculus; procedure, shortened: as §1
P388 [15] = assay: Antitumor activity in vivo and the activity was determined as percent increase in life span determined against P388-lymphocytic leukemia tumor cell lines; type: functional, Mus musculus; procedure, shortened: as §2
C3H [16] = assay: Antitumor activity in vivo expressed as percent of inhibition in C3H-mammary adenocarcinoma cell line; 95-100% inhibition; type: functional, Mus musculus; procedure, shortened: as §1
M-5 (Mus musculus) [17] = assay: Antitumor activity in vivo expressed as percent of inhibition in M-5-ovarian carcinoma cell line; 95-100% inhibition
6C3HED [18] = assay: Antitumor activity in vivo expressed as percent of inhibition in 6C3HED-lymphosarcoma tumor cell line; 95-100% inhibition; type: functional, Mus musculus; procedure, shortened: as §1
CA-755 [19] = assay: Antitumor activity in vivo expressed as percent of inhibition in CA-755-mammary adenocarcinoma tumor cell line; 95-100% inhibition; type: functional, Mus musculus; procedure, shortened: as §1
M109 = assay: Antitumor activity in vivo expressed as percent of inhibition in Madison-lung carcinoma cell line; 80-94% inhibition; type: functional, Mus musculus; procedure, shortened: as §1
P388 [20] = assay: Antitumor activity in vivo and the activity was determined as percent increase in life span determined against P388-lymphocytic leukemia tumor cell lines; 50-99 %; type: functional, Mus musculus; procedure, shortened: as §2
Colon 26 [21] = assay: Antitumor activity in vivo expressed as percent of inhibition in C-26-colon carcinoma cell line; 95-100% inhibition; type: functional, Mus musculus; procedure, shortened: as §1
X5563 [22] = assay: Antitumor activity in vivo expressed as percent of inhibition in X5563-plasma cell myeloma cell line; 60-79 % inhibition; type: functional, Mus musculus; procedure, shortened: as §1
B16 [23] = assay: Antitumor activity in vivo expressed as percent of inhibition in B-16-melanoma (solid) cell line; type: functional, Mus musculus; procedure, shortened: as §1

IC50 (CCRF-CEM) [µg/mL]	SMILES	inhibition in vivo at 300 mg/kg [3] [%]	further results
> 20	Cc1ccc(S(=O)(=O)NC(=O)Nc2ccc(Cl)cc2Cl)cc1	39	
14.6 (≈ 40 µM)	O=C(Nc1ccc(Cl)cc1)NS(=O)(=O)c1ccc2c(c1)CCCC2	70	
15.5 (≈ 37.5 µM)	O=C(Nc1ccc(C(F)(F)F)cc1)NS(=O)(=O)c1ccc(Cl)c(Cl)c1		inhibition in vivo at 150 mg/kg [1]: 85%
14.3 (≈ 37.1 µM)	COc1ccc(S(=O)(=O)NC(=O)Nc2ccc(Br)cc2)cc1		inhibition in vivo at 150 mg/kg [1]: 99%
7.4 (≈ 22.1 µM)	Cc1ccc(S(=O)(=O)NC(=O)Nc2ccc([N+](=O)[O-])cc2)cc1	34	
12.8 (≈ 39.2 µM)	Cc1ccc(S(=O)(=O)NC(=O)Nc2ccc(F)c(F)c2)cc1	60	
> 20	COc1ccc(NC(=O)NS(=O)(=O)c2ccc(C)cc2)cc1OC	12	
14.1 (≈ 32.5 µM)	O=C(Nc1ccc(Br)cc1)NS(=O)(=O)c1ccc(Br)cc1		inhibition in vivo at 150 mg/kg [4]: 100%
17.4 (≈ 56.4 µM)	Cc1ccc(S(=O)(=O)NC(=O)Nc2ccc(F)cc2)cc1	95	
> 20	Cc1ccc(S(=O)(=O)NC(=O)Nc2ccc(CC#N)cc2)cc1	10	
7.1 (≈ 20 µM)	O=C(Nc1ccc(Br)cc1)NS(=O)(=O)c1ccccc1		inhibition in vivo at 150 mg/kg [1]: 82%
16.1 (≈ 45.6 µM)	O=C(Nc1ccc(Cl)cc1)NS(=O)(=O)c1ccc2c(c1)CCO2	94	
16.9 (≈ 47.9 µM)	CC(=O)c1ccc(S(=O)(=O)NC(=O)Nc2ccc(Cl)cc2)cc1	55	
11.2 (≈ 31 µM)	O=C(Nc1ccc(Cl)cc1)NS(=O)(=O)c1ccc2ccccc2c1	100	Ratio (Rattus norvegicus [2]): 0
28 (≈ 82.3 µM)	Cc1ccc(S(=O)(=O)NC(=O)Nc2ccc3ccccc3c2)cc1	5	
15.8 (≈ 42.7 µM)	Cc1ccc(S(=O)(=O)NC(=O)Nc2ccc(Cl)c([N+](=O)[O-])c2)cc1	30	
6 (≈ 17.4 µM)	O=C(Nc1ccc(C(F)(F)F)cc1)NS(=O)(=O)c1ccccc1		inhibition in vivo at 150 mg/kg [1]: 81%

The next lines start with the compound.

SMILES	IC50 (CCRF-CEM) [µg/mL]	inhibition in vivo at 300 mg/kg [3] [%]	further results
O=C(Nc1ccc(C(F)(F)F)cc1)NS(=O)(=O)c1cccc(C(F)(F)F)c1	15.6 (≈ 37.8 µM)		inhibition in vivo at 150 mg/kg [1]: 39%
Cc1ccc(S(=O)(=O)NC(=O)Nc2cc(Cl)c(Cl)c(Cl)c2)cc1	> 20	44	Ratio (Rattus norvegicus [2]): 0
Cc1ccc(S(=O)(=O)NC(=O)Sc2ccc(Cl)cc2)cc1	0.9 (≈ 2.63 µM)		inhibition in vivo at 150 mg/kg [1]: 33%
Cc1ccc(S(=O)(=O)NC(=O)Nc2ccc(Br)cc2)cc1	8.2 (≈ 22.2 µM)		inhibition in vivo at 150 mg/kg [4]: 100%
Cc1ccc(S(=O)(=O)NC(=O)Nc2ccccc2Cl)cc1	> 20	1	
Cc1ccccc1S(=O)(=O)NC(=O)Nc1ccc(C(F)(F)F)cc1	13.7 (≈ 38.2 µM)		inhibition in vivo at 150 mg/kg [1]: 67%
Cc1ccc(S(=O)(=O)NC(=O)Nc2nc(C)cc(C)n2)cc1	> 20	0	
CC(C)(C)c1ccc(S(=O)(=O)NC(=O)Nc2ccc(Cl)cc2)cc1	13.5 (≈ 36.8 µM)	84	
CCCCOC(=O)c1ccc(NC(=O)NS(=O)(=O)c2ccc(C)cc2)cc1	> 20	0	
O=C(Nc1ccc(Cl)cc1)NS(=O)(=O)c1cccc(Cl)c1	9 (≈ 26.1 µM)		inhibition in vivo at 150 mg/kg [1]: 98%
COc1ccc(S(=O)(=O)NC(=O)Nc2ccc(C(F)(F)F)cc2)cc1	8 (≈ 21.4 µM)		inhibition in vivo at 150 mg/kg [4]: 100%
COC(=O)c1ccc(S(=O)(=O)NC(=O)Nc2ccc(C(F)(F)F)cc2)cc1	2.6 (≈ 6.46 µM)		inhibition in vivo at 150 mg/kg [1]: 0%
CCc1ccc(S(=O)(=O)NC(=O)Nc2ccc(Cl)cc2)cc1	7.5 (≈ 22.1 µM)		inhibition in vivo at 150 mg/kg [4]: 100%
O=C(Nc1ccc(Cl)c(Cl)c1)NS(=O)(=O)c1ccc(Cl)cc1	9.9 (≈ 26.1 µM)		inhibition in vivo at 150 mg/kg [1]: 85%
O=C(Nc1ccc(Cl)c(Cl)c1)NS(=O)(=O)c1ccccc1	1.5 (≈ 4.35 µM)		inhibition in vivo at 150 mg/kg [4]: 100%
Cc1ccc(S(=O)(=O)NC(=O)Nc2ccccn2)cc1	> 20	2	
Cc1ccc(S(=O)(=O)NC(=O)Nc2cc(Cl)c(Cl)cc2C)cc1	16 (≈ 42.9 µM)	15	

SMILES	IC50 (CCRF-CEM) [µg/mL]	inhibition in vivo at 300 mg/kg [3] [%]	further results
O=C(Nc1ccc(Cl)cc1)NS(=O)(=O)c1ccccc1	3.8 (≈ 12.2 µM)		inhibition in vivo at 150 mg/kg [4]: 100%
O=C(Nc1ccc(Cl)cc1)NS(=O)(=O)c1ccc(Cl)c(Cl)c1	14.2 (≈ 37.4 µM)		inhibition in vivo at 150 mg/kg [4]: 100%
Cc1ccc(S(=O)(=O)NC(=O)Nc2cccc3ccccc23)cc1	> 20	0	
Cc1cccc(S(=O)(=O)NC(=O)Nc2ccc(Cl)cc2)c1	4.3 (≈ 13.2 µM)		inhibition in vivo at 150 mg/kg [4]: 100%
COc1ccc(NC(=O)NS(=O)(=O)c2ccc(OC)cc2)cc1	15.3 (≈ 45.5 µM)	16	
Cc1ccc(S(=O)(=O)NC(=O)Nc2ccc(I)cc2)cc1	19.6 (≈ 47.1 µM)		inhibition in vivo at 150 mg/kg [1]: 76%
Cc1ccc(S(=O)(=O)NC(=O)Nc2ccc(Oc3ccccc3)cc2)cc1	> 20	0	
O=C(Nc1ccc(Cl)cc1)NS(=O)(=O)c1ccc(F)cc1	6.3 (≈ 19.2 µM)		inhibition in vivo at 150 mg/kg [1]: 79%
O=C(Nc1ccc(Cl)cc1)NS(=O)(=O)c1ccc(Cl)cc1	19.3 (≈ 55.9 µM)		inhibition in vivo at 100 mg/kg [5]: 100%
O=C(Nc1ccc(C(F)(F)F)cc1)NS(=O)(=O)c1ccc(Cl)cc1	5.8 (≈ 15.3 µM)		inhibition in vivo at 150 mg/kg [1]: 94%; Ratio (Rattus norvegicus [2]): 0
Cc1ccc(S(=O)(=O)NC(=O)Nc2ccc(Cl)c(Cl)c2)cc1	5.8 (≈ 16.1 µM)	100	
O=C(Nc1ccc(Cl)cc1)NS(=O)(=O)c1cccnc1	7.1 (≈ 22.8 µM)	3	
COc1ccc(S(=O)(=O)NC(=O)Nc2ccc(Cl)cc2)cc1	12.6 (≈ 37 µM)		inhibition in vivo at 150 mg/kg [4]: 100%
Cc1ccc(S(=O)(=O)NC(=O)NC2CCCCC2)cc1 [GLYCYCLAMIDE]	> 20	56	
Cc1ccc(S(=O)(=O)NC(=O)Nc2ccc(Cl)cc2)cc1 [LY-181984]	8.9 (≈ 27.4 µM)	100	Inhibition (Rattus norvegicus [6]): 79%; Inhibition (B16 [7]): 79%; Increase in life-span (L1210): <50%; Inhibition (CA-755 [8]): 100%; Inhibition (6C3HED [9]): 100%; Inhibition (P1534J): 100%; Inhibition (C3H [10]): 94%; Inhibition (X5563 [11]): 94%; Inhibition (M-5 (Mus musculus) [12]): 100%; Inhibition [13]: <60%; Inhibition (Colon 26 [14]): 94%; Increase in life-span (P388 [15]): <50%
O=C(Nc1ccc(Cl)cc1)NS(=O)(=O)c1ccc2c(c1)CCC2 [SULOFENUR]	11.2 (≈ 31.9 µM)	100	Inhibition (C3H [16]): 100%; Inhibition (M-5 (Mus musculus) [17]): 100%; Inhibition (6C3HED [18]): 100%; Inhibition (CA-755 [19]): 100%; Inhibition (M109): 94%; Increase in life-span (P388 [20]): 99%; Inhibition [13]: <60%; Inhibition (Colon 26 [21]): 100%; Inhibition (X5563 [22]): 79%; Ratio (Rattus norvegicus [2]): 0; Inhibition (B16 [23]): <60%
